{"source": "ChEMBL document CHEMBL3745659", "about": "“Synthesis and Characterization of 4,11-Diaminoanthra[2,3-b]furan-5,10-diones: Tumor Cell Apoptosis through tNOX-Modulated NAD(+)/NADH Ratio and SIRT1” (J Med Chem, 2015)", "key": {"[1]": {"target": "T1, DNA topoisomerase 1 (Homo sapiens) (UniProt P11387)", "T1 sequence (whole entry)": "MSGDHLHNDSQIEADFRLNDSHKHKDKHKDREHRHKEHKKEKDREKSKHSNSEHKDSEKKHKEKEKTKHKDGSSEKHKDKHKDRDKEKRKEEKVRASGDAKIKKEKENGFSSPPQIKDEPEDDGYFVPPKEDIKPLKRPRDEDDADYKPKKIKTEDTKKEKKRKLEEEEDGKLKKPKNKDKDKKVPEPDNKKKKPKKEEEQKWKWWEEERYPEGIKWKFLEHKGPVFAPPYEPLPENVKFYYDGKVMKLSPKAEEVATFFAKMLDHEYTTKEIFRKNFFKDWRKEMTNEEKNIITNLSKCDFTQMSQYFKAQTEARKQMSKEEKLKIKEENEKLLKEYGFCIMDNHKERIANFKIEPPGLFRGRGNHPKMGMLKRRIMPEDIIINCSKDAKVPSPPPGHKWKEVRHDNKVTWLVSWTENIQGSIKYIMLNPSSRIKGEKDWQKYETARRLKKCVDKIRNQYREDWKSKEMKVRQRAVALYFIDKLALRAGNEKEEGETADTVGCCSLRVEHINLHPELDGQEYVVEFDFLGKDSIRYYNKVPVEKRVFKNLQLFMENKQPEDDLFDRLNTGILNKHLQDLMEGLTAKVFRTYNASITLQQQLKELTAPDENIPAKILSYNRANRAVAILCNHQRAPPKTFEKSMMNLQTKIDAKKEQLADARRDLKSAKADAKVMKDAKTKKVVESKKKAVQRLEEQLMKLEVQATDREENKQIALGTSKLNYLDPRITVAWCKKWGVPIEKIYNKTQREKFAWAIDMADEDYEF", "experiment": "Inhibition of Top1 (unknown origin)-mediated relaxation of pBR322 DNA at 2.5 uM incubated for 30 mins by ethidium bromide staining-based gel electrophoresis assay", "in_short": "(§1)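 Supercoiled pBR322 plasmid treated with Top1 without drug or with compound at 0.5, 2.5 or 10 µM; camptothecin as reference; relaxation assessed by gel electrophoresis.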"}, "AGS [2]": {"system": "AGS", "experiment": "Upregulation of phosphorylated p53 level in human AGS cells at 1 and 5 uM after 24 hrs by Western blot analysis", "format": "functional, cell-based"}, "[3]": {"target": "T1, DNA topoisomerase 1 (Homo sapiens)", "experiment": "Inhibition of Top1 (unknown origin)-mediated relaxation of pBR322 DNA at 0.5 uM incubated for 30 mins by ethidium bromide staining-based gel electrophoresis assay", "in_short": "as §1"}, "K562 [4]": {"system": "K562", "experiment": "Antiproliferative activity against human K562 cells after 72 hrs by MTT assay", "format": "functional, cell-based", "details": "K562, 72 h"}, "AGS [5]": {"system": "AGS", "experiment": "Induction of apoptosis in human AGS cells assessed as necrotic cells at 10 uM after 24 hrs by annexin V-FITC staining-based flow cytometric analysis (Rvb=1.1%)", "format": "functional"}, "AGS [6]": {"system": "AGS", "experiment": "Increase in intracellular NAD+/NADH ratio in human AGS cells at 5 uM incubated for 5 mins", "format": "functional, cell-based"}, "L1210": {"system": "L1210", "experiment": "Antiproliferative activity against mouse L1210 cells after 72 hrs by MTT assay", "details": "L1210, 72 h"}, "AGS [7]": {"system": "AGS", "experiment": "Induction of apoptosis in human AGS cells after 24 hrs by annexin V-FITC staining-based flow cytometric analysis", "format": "functional, cell-based", "in_short": "(§2)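 AGS cells exposed to compound for 24 h; Annexin V-FITC staining and flow cytometry used to give percentage of apoptotic cells; mean ± S.E. from at least three independent experiments.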"}, "CCRF-CEM": {"system": "CCRF-CEM", "experiment": "Antiproliferative activity against human CEM cells after 72 hrs by MTT assay", "format": "functional, cell-based"}, "AGS [8]": {"system": "AGS", "experiment": "Induction of apoptosis in human AGS cells assessed as late apoptotic cells at 10 uM after 24 hrs by annexin V-FITC staining-based flow cytometric analysis (Rvb=5.5%)", "format": "functional", "in_short": "as §2"}, "AGS [9]": {"system": "AGS", "experiment": "Upregulation of acetylated p53 level in human AGS cells at 1 and 5 uM after 24 hrs by Western blot analysis", "format": "functional, cell-based"}, "AGS [10]": {"system": "AGS", "experiment": "Downregulation of SIRT1 protein level in human AGS cells at 1 and 5 uM after 24 after 24 hrs by Western blot analysis", "format": "functional, cell-based"}, "AGS [11]": {"system": "AGS", "experiment": "Upregulation of caspase3-directed PARP cleavage in human AGS cells at 5 uM after 24 hrs by Western blot analysis", "format": "functional, cell-based"}, "AGS [12]": {"system": "AGS", "experiment": "Induction of apoptosis in human AGS cells assessed as early apoptotic cells at 5 uM after 24 hrs by annexin V-FITC staining-based flow cytometric analysis (Rvb=9.8%)", "format": "functional", "in_short": "as §2"}, "[13]": {"target": "T2, NAD-dependent protein deacetylase sirtuin-1 (Homo sapiens) (UniProt Q96EB6)", "T2 sequence (whole entry)": "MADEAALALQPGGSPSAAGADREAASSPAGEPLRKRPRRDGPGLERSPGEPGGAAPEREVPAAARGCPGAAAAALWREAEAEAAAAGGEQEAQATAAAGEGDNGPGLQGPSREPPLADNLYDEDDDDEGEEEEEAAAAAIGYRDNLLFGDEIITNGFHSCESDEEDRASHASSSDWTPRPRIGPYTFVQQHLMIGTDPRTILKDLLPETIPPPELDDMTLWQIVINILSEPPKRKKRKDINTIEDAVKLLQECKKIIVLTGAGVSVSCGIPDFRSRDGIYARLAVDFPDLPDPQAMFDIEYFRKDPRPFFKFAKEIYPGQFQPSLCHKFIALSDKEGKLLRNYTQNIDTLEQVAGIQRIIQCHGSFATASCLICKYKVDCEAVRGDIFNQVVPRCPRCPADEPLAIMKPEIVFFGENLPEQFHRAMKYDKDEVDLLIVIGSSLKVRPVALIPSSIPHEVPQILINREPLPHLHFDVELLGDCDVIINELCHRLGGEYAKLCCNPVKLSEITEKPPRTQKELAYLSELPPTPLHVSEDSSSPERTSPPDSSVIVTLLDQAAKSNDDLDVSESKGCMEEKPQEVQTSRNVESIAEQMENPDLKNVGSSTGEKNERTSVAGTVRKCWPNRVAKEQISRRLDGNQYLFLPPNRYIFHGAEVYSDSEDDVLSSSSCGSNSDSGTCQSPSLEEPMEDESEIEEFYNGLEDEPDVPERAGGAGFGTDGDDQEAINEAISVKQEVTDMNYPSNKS", "experiment": "Inhibition of human recombinant SIRT1 deacetylase activity using Arg-His-Lys-Lys(epsilon-acetyl)-AMC as substrate at 5 uM incubated for 45 mins by fluorescence analysis"}, "[14]": {"experiment": "Antiproliferative activity against human HCT116 cells after 72 hrs by MTT assay", "format": "functional, cell-based", "details": "HCT-116, 72 h"}, "AGS [15]": {"system": "AGS", "experiment": "Downregulation of tNOX protein level in human AGS cells at 1 and 5 uM after 24 hrs by Western blot analysis", "format": "functional, cell-based"}, "HeLa": {"system": "HeLa", "experiment": "Antiproliferative activity against human HeLa cells after 72 hrs by MTT assay", "format": "functional, cell-based"}, "AGS [16]": {"system": "AGS", "experiment": "Induction of apoptosis in human AGS cells assessed as viable cells at 5 uM after 24 hrs by annexin V-FITC staining-based flow cytometric analysis (Rvb=83.7%)", "format": "functional", "details": "read-out: Activity", "in_short": "as §2"}, "AGS [17]": {"system": "AGS", "experiment": "Upregulation of total p53 level in human AGS cells at 1 and 5 uM after 24 hrs by Western blot analysis", "format": "cell-based"}, "AGS [18]": {"system": "AGS", "experiment": "Induction of apoptosis in human AGS cells assessed as necrotic cells at 5 uM after 24 hrs by annexin V-FITC staining-based flow cytometric analysis (Rvb=1.1%)", "format": "functional"}, "[19]": {"experiment": "Antiproliferative activity against human K562/4 cells after 72 hrs by MTT assay", "format": "functional, cell-based", "details": "K562/4, 72 h"}, "AGS [20]": {"system": "AGS", "experiment": "Induction of apoptosis in human AGS cells assessed as viable cells at 10 uM after 24 hrs by annexin V-FITC staining-based flow cytometric analysis (Rvb=83.7%)", "format": "functional", "details": "read-out: Activity", "in_short": "as §2"}, "AGS [21]": {"system": "AGS", "experiment": "Downregulation of Bid protein level in human AGS cells after 24 hrs by Western blot analysis", "format": "functional, cell-based"}, "[22]": {"target": "DNA topoisomerase 2-alpha (Homo sapiens) (UniProt P11388)", "sequence (P11388 whole entry)": "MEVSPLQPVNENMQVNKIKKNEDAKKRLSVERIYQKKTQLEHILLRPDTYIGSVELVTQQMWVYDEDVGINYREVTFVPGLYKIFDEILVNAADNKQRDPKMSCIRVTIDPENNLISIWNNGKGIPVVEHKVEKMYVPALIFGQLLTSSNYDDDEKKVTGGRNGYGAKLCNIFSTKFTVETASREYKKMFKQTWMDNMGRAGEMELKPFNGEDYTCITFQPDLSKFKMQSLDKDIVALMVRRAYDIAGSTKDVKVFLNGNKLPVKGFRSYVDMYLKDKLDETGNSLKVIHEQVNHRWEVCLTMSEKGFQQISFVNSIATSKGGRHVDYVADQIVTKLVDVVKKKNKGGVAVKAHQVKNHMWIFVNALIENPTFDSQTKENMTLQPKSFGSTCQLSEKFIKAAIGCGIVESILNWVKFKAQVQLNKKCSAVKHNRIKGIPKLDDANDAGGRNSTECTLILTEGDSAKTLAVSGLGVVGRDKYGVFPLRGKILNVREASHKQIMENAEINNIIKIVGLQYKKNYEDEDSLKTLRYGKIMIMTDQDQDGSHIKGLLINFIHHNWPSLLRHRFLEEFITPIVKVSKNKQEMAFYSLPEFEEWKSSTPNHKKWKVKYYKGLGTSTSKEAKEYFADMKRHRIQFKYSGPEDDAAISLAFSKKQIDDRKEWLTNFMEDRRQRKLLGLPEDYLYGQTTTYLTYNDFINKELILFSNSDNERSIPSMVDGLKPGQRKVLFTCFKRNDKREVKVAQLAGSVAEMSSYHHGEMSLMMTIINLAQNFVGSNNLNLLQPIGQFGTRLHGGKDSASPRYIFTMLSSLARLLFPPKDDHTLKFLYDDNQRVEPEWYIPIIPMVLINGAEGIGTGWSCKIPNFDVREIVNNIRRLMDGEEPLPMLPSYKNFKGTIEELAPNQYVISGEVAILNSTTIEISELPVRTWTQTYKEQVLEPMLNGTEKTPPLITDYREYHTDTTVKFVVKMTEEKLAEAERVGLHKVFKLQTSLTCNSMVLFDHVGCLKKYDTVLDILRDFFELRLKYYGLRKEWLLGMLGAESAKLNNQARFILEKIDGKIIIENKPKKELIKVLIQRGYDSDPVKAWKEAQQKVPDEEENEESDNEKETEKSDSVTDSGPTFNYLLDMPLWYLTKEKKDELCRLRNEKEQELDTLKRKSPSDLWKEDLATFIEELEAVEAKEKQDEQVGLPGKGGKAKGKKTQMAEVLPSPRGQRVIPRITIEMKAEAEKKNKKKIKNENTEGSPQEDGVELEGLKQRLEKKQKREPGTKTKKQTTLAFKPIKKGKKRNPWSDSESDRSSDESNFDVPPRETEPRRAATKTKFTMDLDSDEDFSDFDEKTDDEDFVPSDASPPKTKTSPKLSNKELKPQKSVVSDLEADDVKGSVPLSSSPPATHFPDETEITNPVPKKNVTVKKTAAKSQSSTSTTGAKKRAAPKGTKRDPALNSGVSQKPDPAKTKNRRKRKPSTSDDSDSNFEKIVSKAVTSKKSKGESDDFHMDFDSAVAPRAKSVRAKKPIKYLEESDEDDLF", "experiment": "Inhibition of Top2 (unknown origin)-mediated relaxation of pBR322 DNA at 0.1 to 2.5 uM incubated for 30 mins by ethidium bromide staining-based gel electrophoresis assay"}, "AGS [23]": {"system": "AGS", "experiment": "Induction of apoptosis in human AGS cells assessed as late apoptotic cells at 5 uM after 24 hrs by annexin V-FITC staining-based flow cytometric analysis (Rvb=5.5%)", "format": "functional", "in_short": "as §2"}, "K562 [24]": {"system": "K562", "experiment": "Resistance index, ratio of IC50 for human K562/4 cells to IC50 for human K562 cells", "format": "functional"}, "AGS [25]": {"system": "AGS", "experiment": "Induction of apoptosis in human AGS cells assessed as early apoptotic cells at 10 uM after 24 hrs by annexin V-FITC staining-based flow cytometric analysis (Rvb=9.8%)", "format": "functional", "in_short": "as §2"}}, "note": "Active and inactive are the calls of the source. The calls are words filed in the database; no cut-off is given here.", "data": [{"smiles": "N=C(N)NCCNc1c2c(c(NCCNC(=N)N)c3occc13)C(=O)c1ccccc1C2=O", "values": [{"measurement": "inhibition", "setting": "[1]", "value": "Active"}, {"measurement": "Activity", "setting": "AGS [2]", "value": "inactive"}, {"measurement": "inhibition", "setting": "[3]", "value": "Active"}, {"measurement": "IC50", "setting": "K562 [4]", "value": 1.65, "unit": "µM"}, {"measurement": "Activity", "setting": "AGS [5]", "value": 1.5, "unit": "%"}, {"measurement": "Activity", "setting": "AGS [6]", "value": "Active"}, {"measurement": "IC50", "setting": "L1210", "value": 5.54, "unit": "µM"}, {"measurement": "Activity", "setting": "AGS [7]", "value": "inactive"}, {"measurement": "IC50", "setting": "CCRF-CEM", "value": 9.02, "unit": "µM"}, {"measurement": "Activity", "setting": "AGS [8]", "value": 3, "unit": "%"}, {"measurement": "Activity", "setting": "AGS [9]", "value": "inactive"}, {"measurement": "Activity", "setting": "AGS [10]", "value": "inactive"}, {"measurement": "Activity", "setting": "AGS [11]", "value": "inactive"}, {"measurement": "Activity", "setting": "AGS [12]", "value": 8.6, "unit": "%"}, {"measurement": "inhibition", "setting": "[13]", "value": "inactive"}, {"measurement": "IC50", "setting": "[14]", "value": 1.02, "unit": "µM"}, {"measurement": "Activity", "setting": "AGS [15]", "value": "inactive"}, {"measurement": "IC50", "setting": "HeLa", "value": 3.27, "unit": "µM"}, {"measurement": "viability at 5 µM", "setting": "AGS [16]", "value": 86.3, "unit": "%"}, {"measurement": "Activity", "setting": "AGS [17]", "value": "Not Active"}, {"measurement": "Activity", "setting": "AGS [18]", "value": 1, "unit": "%"}, {"measurement": "IC50", "setting": "[19]", "value": 6.53, "unit": "µM"}, {"measurement": "viability at 10 µM", "setting": "AGS [20]", "value": 84.9, "unit": "%"}, {"measurement": "Activity", "setting": "AGS [21]", "value": "inactive"}, {"measurement": "inhibition", "setting": "[22]", "value": "Active"}, {"measurement": "Activity", "setting": "AGS [23]", "value": 4.2, "unit": "%"}, {"measurement": "Ratio IC50", "setting": "K562 [24]", "value": 3.98}, {"measurement": "Activity", "setting": "AGS [25]", "value": 10.5, "unit": "%"}]}]}
